# High-throughput results deposited in PubChem by several laboratories.
# Jurkat NFkB inh = inhibitors of the PMA/ionomycin-induced NF-kB reporter in Jurkat cells; PMA/ionomycin-induced NF-kB luciferase reporter, luminescence; inhibition, % at 4 µM; 0.53% of 330,000 active; in the data active means inhibition above about 50%
# GalR3 antag = human GalR3 antagonism | inhibition, % at 3 µM | 0.44% of 360,000 active | HEK293 GalR3-CNG cAMP membrane potential fluorescence; galR3 body fused to GalR1 C-terminus;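 active means inhibition above the screen-wide average plus 3 SD, cut at about 13% in these data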;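 further: forskolin and galanin both at EC90 stimulate the cells; cAMP rise reported by CNG channel membrane potential dye signal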
# Target sequence (O60755 1-299 limits assumed): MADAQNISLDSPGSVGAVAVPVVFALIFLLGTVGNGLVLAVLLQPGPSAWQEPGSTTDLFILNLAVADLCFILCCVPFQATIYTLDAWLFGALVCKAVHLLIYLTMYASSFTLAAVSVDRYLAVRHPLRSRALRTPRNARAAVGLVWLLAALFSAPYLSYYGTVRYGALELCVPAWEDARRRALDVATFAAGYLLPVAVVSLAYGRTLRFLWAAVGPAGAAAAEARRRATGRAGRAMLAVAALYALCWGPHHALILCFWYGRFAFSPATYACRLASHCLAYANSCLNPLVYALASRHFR
# NR2E3 ag-1 = human photoreceptor-specific nuclear receptor agonism; Q9Y5X4; CHO-S Gal4-NCOR/VP16-NR2E3 two-hybrid, luciferase; inhibition of corepressor binding, % at 3.98 µM; 0.35% of 360,000 active; AID 602229;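 active means inhibition above the mean of all tested compounds plus 3 SD, cut at about 70% in these data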;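 further: higher means lower luciferase signal from less NR2E3 corepressor binding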
# NR2E3 ag-2 = activates human photoreceptor nuclear receptor NR2E3. Q9Y5X4. GST-NR2E3/biotin-RetCOR TR-FRET, 1536-well. inhibition of corepressor binding, % at 4.78 µM. 0.12% of 320,000 active. AID 2300;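 active means percent inhibition above the cutoff of mean plus 3 SD of all tested compounds, set per screening campaign, cut at about 20% in these data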
#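 Test system: GST-NR2E3 and biotin-RetCOR proteins | Quantity: 1.35 nM GST-tagged NR2E3 final | Medium: Tris pH 7.5 | Also added: 7 nM biotin-RetCOR | Dosing: Compound at 4.8 µM, single dose | Timing: 5 h at 4 °C | Detection: Time-resolved FRET | Read-out basis: Percent inhibition | Benchmarks: Biotin wells as high control, 0.6% DMSO wells as low control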
# Gli-Sufu antag = Gli-Sufu pathway antagonism | Sufu-KO-LIGHT fibroblasts, Gli luciferase reporter luminescence | inhibition, % at 5 µM | 0.74% of 340,000 active | AID 588413;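 active means inhibition above about 55%, limit read from the data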
# 697 NFkB inh = inhibitors of the PMA/ionomycin-induced NF-kB reporter in 697 B cells | 697 B-cell NF-kB luciferase reporter, 16 h | inhibition, % at 4 µM | 0.33% of 330,000 active | AID 435022; in the data active means inhibition above about 35%
# Gli antag conf = Gli-SUFU antagonism confirmation, single concentration; shares compounds with Gli-Sufu antag; Sufu-KO-LIGHT cells, Gli luciferase reporter, luminescence; inhibition, % at 5 µM; 40% of 2,500 active; AID 602428;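 active means mean inhibition at 5 µM reaching about 45%, limit read from the data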
# SufuKO cytotox = cytotoxicity counter-screen for Gli-SUFU antagonists; 32% of 2,500 active; cytotoxicity, % at 5 µM; Sufu-KO-LIGHT cells cytotoxicity, ATP luminescence; shares compounds with Gli-Sufu antag;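 active means mean cytotoxicity at 5 µM above about 25%, limit read from the data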;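 further: cells exposed to compound overnight for roughly 16 to 18 hours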
# Wnt3a cs = counter-screen for Gli-SUFU antagonists: Wnt3a reporter inhibition | shares compounds with Gli-Sufu antag | Wnt-LIGHT cells, Wnt3a-driven luciferase reporter, luminescence | inhibition, % at 6.25 µM | 20% of 2,500 active;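 active means mean inhibition above about 25%, limit read from the data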
# Hits are given with their value; n = inactive; x = not tested or not shown; ! = a repeat was not active. An excerpt weighted towards active compounds, which were near 1.8% of everything screened.
SMILES,Jurkat NFkB inh,GalR3 antag,NR2E3 ag-1,NR2E3 ag-2,Gli-Sufu antag,697 NFkB inh,Gli antag conf,SufuKO cytotox,Wnt3a cs
CC(C)c1ccc(NC(=O)CCCC(=O)NCCc2ccccc2)cc1,n,n,n,n,n,n,n,n,n
Cc1ccc(N=Nc2cc(C)ccc2O)c(C)c1,n,n,n,x,n,n,x,x,x
Clc1ccc(-c2cn(-c3ccc(Cl)cc3)c3[n+]2CCCCC3)cc1,n,n,n,n,57.8,n,58.3,29.3,n
CCOC(=O)c1oc2ccccc2c1NC(=O)C1CCCCC1,n,x,n,n,97,n,n,n,n
COc1ccc(C2=NN(c3ccccc3)C(c3ccc(OC)c(OC)c3)C2)cc1 (stereo not drawn),n,n,n,n,n,n,x,x,x
CC(C)NC(=O)c1ccccc1NC(=O)C1CCCO1 (stereo not drawn),n,n,n,n,59,n,n,n,n
COc1ccc(OC)c(CCNC(=O)C(C)n2nc(C)c3c(C)n(-c4ccccc4)nc3c2=O)c1 (stereo not drawn),n,n,n,n,n,n,x,x,x
CC1CCCCN1S(=O)(=O)c1cnc(Cl)c(Br)c1 (stereo not drawn),n,n,n,n,n,n,x,x,x
COc1ccc2c(c1)c(C)cc[n+]2Cc1ccccc1,n,n,n,x,65,n,67,n,n
CC1CCN(Cc2ccc(-c3nnn(CC(=O)Nc4ccccc4Cl)n3)cc2)CC1,n,n,n,n,58,n,73,33,n
CCSc1nc(-c2ccc(OC)cc2)cc(-c2ccccc2)c1C#N,n,n,n,n,n,n,x,x,x
CCOC(=O)C1=CCN(S(C)(=O)=O)C1c1ccc(Cl)cc1 (stereo not drawn),x,n,x,x,x,x,x,x,x
COC(=O)Nc1cc(C)nc2ccccc12,n,n,n,n,n,n,x,x,x
COc1cc2ccc(=O)oc2c(O[C@@H]2O[C@H](CO)[C@@H](O)[C@H](O)[C@H]2O)c1O,n,n,n,n,n,n,n,n,n
CC(=O)Nc1cccc(C(=O)OCC(=O)NNC(=O)c2ccc([N+](=O)[O-])cc2)c1,n,n,n,n,n,n,x,x,x
Cc1nnc(N2CCC(C(=O)N3CCCCCC3)CC2)c2nn(-c3ccc(Cl)cc3)c(C)c12,n,n,n,n,n,n,x,x,x
Cc1ccccc1-c1cccc2[nH]c3c(c12)CCN1C(=O)[C@H]2[C@H](C)ON(C)[C@H]2C[C@@H]31,x,n,x,x,x,x,x,x,x
COc1ccc(N)cc1CN1CCN(c2ncc(Cc3ccccc3)cn2)CC1,x,n,x,x,x,x,x,x,x
COC(=O)[C@]12C[C@H](CC(=O)NCc3cccc4ccccc34)C(=O)N(Cc3ccccc3)C1=C[C@H](C1CCCC1)O[C@@H]2C,x,n,x,x,x,x,x,x,x
Cc1ccc(S(=O)(=O)N2C[C@@H]3CCCC[C@@H]3[C@@H](C)[C@H]2c2cn(Cc3ccccc3)c3ccccc23)cc1,x,n,n,x,88,n,85,32,n
Cc1cc(C(=O)NNC(=O)c2ccc(C)s2)c(C)o1,n,n,n,n,n,n,x,x,x
O=C(COC(=O)c1cccnc1Nc1ccccc1F)NCCN1C(=O)CSC1=O,n,n,n,n,n,n,n,n,n
Cc1[nH]n(-c2ccccc2)c(=S)c1C=NCCCN=Cc1c(C)[nH]n(-c2ccccc2)c1=S,n,n,n,n,71,n,n,32,n
OC(CSc1ccccc1)CN1CCN(c2cccc(Cl)c2)CC1 (stereo not drawn),x,n,n,x,n,x,n,n,n
Cc1ccc2c(c1)c(C)cc[n+]2Cc1ccccc1,n,n,n,n,58,n,60,30,n
SMILES,Jurkat NFkB inh,GalR3 antag,NR2E3 ag-1,NR2E3 ag-2,Gli-Sufu antag,697 NFkB inh,Gli antag conf,SufuKO cytotox,Wnt3a cs
COC(=O)C1=C(C)N(Cc2ccccc2)C(=S)NC1c1ccc(Br)cc1 (stereo not drawn),x,n,x,x,x,x,x,x,x
CCCCCCCCN1C(=O)[C@@H](CC(=O)N2CCOCC2)C[C@@]2(C(=O)OC)C1=C[C@H](C1CCCC1)O[C@@H]2C,x,n,x,x,x,x,x,x,x
COc1ccc(CN2CCSCC2)c(OC)c1C,n,n,n,x,59,n,n,n,n
O=C(Cn1ncc2ccccc21)N1CCN(c2cccc(C(F)(F)F)c2)CC1,n,n,n,n,55.9,n,n,n,n
CCCn1c(N2CCN(C(=O)NCc3ccccc3)CC2)nc2ccccc21,n,n,n,n,56.6,n,n,n,n
Cc1nc(N)nc(Nc2ccc(C#N)cc2)c1Br,n,n,n,n,55.5,n,n,n,n
CCn1cc(CNC(=O)C2CCC(=O)N(Cc3ccccc3F)C2)cn1 (stereo not drawn),n,n,n,n,n,n,n,n,n
CCCCOC(=O)Cn1c(=O)n(CC(=O)OCCCC)c2ccccc21,n,n,n,n,n,n,x,x,x
CC1CCC(C(C)C)C(OC(=O)Cn2c(-c3ccc(Br)cc3)[n+](C)c3ccccc32)C1 (stereo not drawn),n,n,n,n,69.6!,n,70.0,41.2,n
CN1C(=O)[C@@]2(O[C@H]3[C@H]4C=C[C@@H]([C@H]5C(=O)N(Cc6ccccc6)C(=O)[C@@H]45)N3C3=C2C(=O)CC3)c2ccccc21,x,n,x,x,x,x,x,x,x
COc1ccc(Nc2ncc(C(=O)N3CCN(Cc4ccccc4)CC3)c3ccccc23)cc1,n,n,n,n,99,n,n,n,n
Nc1ccn([C@@H]2O[C@H](C(=O)N[C@H](Cc3ccccc3)C(=O)N3CCN(CC(=O)N4CCCC4)CC3)[C@@H](O)[C@H]2O)c(=O)n1,x,n,x,x,x,x,x,x,x
O=C(NCc1ccccc1)[C@H]1CCCN1C(=O)[C@H]1CCCN1C(=O)c1cccs1,x,n,x,x,x,x,x,x,x
Cc1c(N)cc(C(=O)N2CCOCC2)cc1[N+](=O)[O-],n,n,n,n,92.9,n,n,n,n
CN1/C(=C\C(=S)NC(=O)c2cccc(Br)c2)C(C)(C)c2ccccc21,n,n,n,n,72.3,n,56.0,n,n
Cc1cc(NC(=O)C2CCN(S(=O)(=O)Cc3ccccc3)CC2)ccc1-n1cnnn1,n,n,n,n,60,n,n,n,n
C=Cc1ccc(Cn2c(=O)n(C)c(=O)c3sccc32)cc1,n,n,n,n,n,n,n,n,n
Cc1cc(NC(=O)c2c(Br)c(C)nn2C)no1,n,n,n,n,n,n,n,n,n
CC(C)(CO)NCC(O)Cn1cc(C=O)c2ccccc21 (stereo not drawn),n,n,n,n,n,n,n,n,n
COc1ccc(O)c(/C=N/NC(=O)c2ccc(CSc3nc(C)cc(C)n3)cc2)c1,n,n,n,n,62.8,n,48.4,n,41.3
CCOC(=O)N1CCN(C(=O)CSc2ccc3nnc(-c4ccncc4)n3n2)CC1,n,n,n,n,59,n,n,33,n
c1ccc2sc(NCC3CCCO3)nc2c1 (stereo not drawn),n,n,n,n,n,n,x,x,x
COc1cc(NCC(=O)Nc2cccc(S(=O)(=O)N3CCCCC3)c2)cc(OC)c1OC,n,n,n,n,n,n,x,x,x
